Measurements published in ChEMBL document CHEMBL4138127, “Synthesis and evaluation of new pyridyl/pyrazinyl thiourea derivatives: Neuroprotection against amyloid-β-induced toxicity” (Eur J Med Chem, 2017).

Experiments:
Mus musculus [1] = organism: Mus musculus; assay: Inhibition of amyloid beta (1 to 42)-induced mPTP opening in mouse HT22 cells assessed as reduction in mitochondrial membrane potential loss by measuring green to red fluorescence ratio at 5 uM preincubated for 10 mins followed by amyloid beta (1 to 42) addition measured every 1 hr for 3 hrs by JC1 staining based fluorescence assay relative to control; format: cell-based
Outline: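 HT-22 cells were seeded at 30,000 per well the day before and loaded with JC-1 (7.5 µM final) in phenol red-free Opti-MEM for 1 h 15 min at 37 °C, then PBS-washed. Compound solution (5 µM in Opti-MEM) was added for 10 min at 37 °C, followed by Aβ1-42 solution (5 µM). Red (ex/em 530/580) and green (485/530) fluorescence were read hourly for 3 h. Green/red ratio change was normalized to vehicle control as 100%.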

ATP synthase = assay: Inhibition of ATP synthase in mouse HT22 cells assessed as ATP production at 5 uM after 7 hrs by luciferase based assay relative to control; format: cell-based; set-up: scale not given: the % may be the effect or the level left; conditions: read-out: Activity
Outline: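 HT-22 cells were seeded at 10,000 per well one day before, then given 5 µM compound for 7 h at 37 °C. After PBS washes, cells were lysed in 1% Triton X-100 in TBST. Protein was measured by BCA, and equal lysate amounts were assayed for ATP with a luciferase-based kit. Vehicle control was subtracted and percent inhibition was calculated relative to vehicle control ATP.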

[2] = Cytotoxicity against mouse HT22 cells assessed as cell viability at 5 uM after 24 hrs by MTT assay relative to control; format: cell-based, HT-22; conditions: read-out: Activity
Outline: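 HT-22 mouse hippocampal cells were grown in DMEM with 10% FBS and penicillin/streptomycin at 37 °C under 5% CO2, seeded at 5000 per well and exposed to 5 µM compound for 24 h at 37 °C. MTT was added for 2 h, then formazan was dissolved in 10% Triton X-100/isopropanol/0.1 M HCl for 1 h at room temperature. A570 was read and vehicle control OD subtracted to give viability.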

Mus musculus [3] = organism: Mus musculus; assay: Inhibition of mPTP opening in mouse HT22 cells assessed as protection against amyloid beta (1 to 42)-induced toxicity by measuring cell viability at 5 uM preincubated for 10 mins followed by amyloid beta (1 to 42) addition measured after 24 hrs by MTT assay (reference value: 50 to 70%); format: cell-based
Outline: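 HT-22 cells were seeded at 5000 per well the day before. Compound was added as a 10 µM solution for 10 min at 37 °C, then an equal volume of 10 µM Aβ1-42 was added, and cells were incubated 24 h at 37 °C. The table footnote states 5 µM of each. Viability was read by MTT (2 h, acidic Triton/isopropanol solubilization, A570). Protection was scaled to vehicle + Aβ as 0% and vehicle alone as 100%.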

Row | SMILES | Ratio (Mus musculus [1]) [%] | activity at 7 h, 5 µM (ATP synthase) [%] | viability at 24 h, 5 µM [2] [%] | Activity (Mus musculus [3]) [%]
1 | Fc1cccc(COc2cccnc2NC(=S)Nc2cccc3ccccc23)c1 | 16.7 | 100 | 102 | 48.2
2 | S=C(NCc1ccccc1)Nc1ncccc1OCc1ccccc1 | 75.3 | – | – | –
3 | CC(C)(C)NC(=S)Nc1ncccc1OCc1cccc(Cl)c1 | 112 | – | – | –
4 | S=C(Nc1cccc(Cl)c1)Nc1ncccc1OCc1ccccc1Cl | 14.2 | 103 | 116 | 22.7
5 | CC(C)(C)NC(=S)Nc1ncccc1OCc1cccc(F)c1 | 123 | – | – | –
6 | CC(C)(C)NC(=S)Nc1ncccc1OCc1ccccc1 | 91 | – | – | –
7 | S=C(NCc1ccccc1)Nc1nccnc1OCc1ccccc1Cl | 5.3 | 85.1 | 105 | 3.8
8 | CC(C)NC(=S)Nc1nccnc1OCc1cccc(F)c1 | 43.1 | – | – | –
9 | Cc1ccc(NC(=S)Nc2ncccc2OCc2ccccc2)cc1 | 23.3 | 66 | – | –
10 | Cc1ccc(NC(=S)Nc2ncccc2OCc2ccccc2Cl)cc1 | 13 | 102 | 93.5 | 6.6
11 | S=C(Nc1ncccc1OCc1ccccc1Cl)Nc1cccc2ccccc12 | 17.5 | 100 | 89.3 | 9.5
12 | Cc1ccc(NC(=S)Nc2ncccc2OCc2cccc(Cl)c2)cc1 | 26 | 94.5 | 96.2 | 22.8
13 | S=C(Nc1ncccc1OCc1cccc(Cl)c1)Nc1cccc2ccccc12 | 26 | 107 | 123 | 18.6
14 | S=C(Nc1cccc(Cl)c1)Nc1ncccc1OCc1cccc(Cl)c1 | 38 | 104 | 98.3 | 51.8
15 | Cc1ccc(NC(=S)Nc2nccnc2OCc2cccc(F)c2)cc1 | 4.6 | 102 | 96.4 | 69.3
16 | S=C(Nc1cccc(Cl)c1)Nc1ncccc1OCc1ccccc1 | 25.3 | 68 | – | –
17 | CC(C)NC(=S)Nc1ncccc1OCc1ccccc1 | 45.2 | – | – | –
18 | S=C(Nc1ncccc1OCc1ccccc1)Nc1cccc2ccccc12 | 17.1 | 65 | – | –
19 | CC(C)(C)NC(=S)Nc1nccnc1OCc1cccc(F)c1 | 28.1 | 99.7 | 101 | 13.2
20 | CC(C)NC(=S)Nc1ncccc1OCc1ccccc1Cl | 31.7 | 93.7 | 99.3 | -6.7
21 | CCNC(=S)Nc1ncccc1OCc1cccc(F)c1 | 88.7 | – | – | –
22 | CCNC(=S)Nc1ncccc1OCc1ccccc1Cl | 94.1 | – | – | –
23 | NC(=O)CN1CCCC1=O [PIRACETAM] | – | 88 | – | 29
24 | S=C(Nc1cccc(Cl)c1)Nc1nccnc1OCc1ccccc1Cl | 30.8 | 98 | 114 | 29.6
25 | CC(C)NC(=S)Nc1ncccc1OCc1cccc(F)c1 | 86 | – | – | –
26 | CC(C)NC(=S)Nc1nccnc1OCc1ccccc1Cl | 56.3 | – | – | –
27 | CCNC(=S)Nc1ncccc1OCc1ccccc1 | 66.8 | – | – | –
